Results on 44 compounds are retold here after ChEMBL document CHEMBL1125288, “Structure-activity relationships of 1-[(2-hydroxyethoxy)methyl]-6-(phenylthio)thymine analogues: effect of substitutions at the C-6 phenyl ring and at the C-5 position on anti-HIV-1 activity” (J Med Chem, 1992).

The nature of test [1]: Concentration required to achieve 50% protection of MT-4 cells against the cytopathic effect of HIV-1. The test is classed as functional, cell-based. The settings on record: Homo sapiens, MT4. In short, it runs like this: (§1)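 MT-4 cells at 1 × 10^6 cells/mL were infected with HIV-1 (HTLV-IIIB) or HIV-2 (LAV-2ROD) at an MOI of 0.02 (virus titrated as CCID50 in MT-4). Cells were plated immediately onto serial compound dilutions from DMSO stocks of 50 mM or higher. After 4 days at 37 °C, viable cells were counted by MTT.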
A general note: Protection from cytopathic effect is a common read-out in antiviral testing.

Another test concerns MT4. As to the kind of experiment: Concentration required to reduce the viability of mock-infected MT-4 cells by 50%. The test is classed as functional. The note with it: Homo sapiens. Summed up:
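Mock-infected MT-4 cells were run in parallel with the antiviral assay: 1 × 10^6 cells/mL, serial compound dilutions, 4 days at 37 °C.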

A short description of test [2]: Concentration of compound required to reduce the viability of mock-infected PBL(peripheral blood lymphocytes) cells. by 50%. In kind it is functional. The settings on record: Homo sapiens.
Test [3] in a line: Concentration of compound required to reduce the viability of mock-infected HIV-2 (LAV-2ROD)/MT-4 cells by 50%. The test is classed as functional. The note with it: Homo sapiens, MT4. Summed up: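 Mock-infected MT-4 cells, run in parallel with the HIV-2 LAV-2ROD antiviral assay. Cells at 1 × 10^6 cells/mL were plated into wells holding serial compound dilutions, with DMSO stocks at 50 mM or higher. After 4 days at 37 °C, viable cells were counted by the MTT method.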

A short description of test [4]: Concentration required inhibit HIV-2 (LAV-2ROD)replication in MT-4 cells. The test is classed as functional, cell-based. The settings on record: Homo sapiens, MT4. In short, it runs like this:
as §1

Test [5] can be described thus: Concentration required inhibit HIV-1 (HTLV-IIIb strain) replication in PBL(peripheral blood lymphocytes) cells. In kind it is functional, cell-based. The note with it: Homo sapiens. Summed up: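 Phytohemagglutinin-stimulated PBL at 1 × 10^6 cells/mL were infected with HIV-1 HTLV-IIIB at an MOI of 0.2 and cultured at 37 °C with varied compound concentrations. On day 4 cells were subcultured 1:5 into fresh medium with compound. On day 7, p24 antigen in the supernatant was measured by sandwich ELISA, and EC50 was derived.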

What is called EC50 is the concentration giving half of the maximal effect. A high value points to a less potent agent. Broadly, the CC50 is the concentration giving 50% cytotoxicity. For `Cc1c(Sc2ccc(Cl)cc2)n(COCCO)c(=O)[nH]c1=O`, in test [1], the EC50 is over 250 µM. The same compound returned a CC50 in the test with MT4 of over 250 µM.
On to `Cc1c(Sc2cccc(CO)c2)n(COCCO)c(=O)[nH]c1=O`, for which the EC50 in test [1] was over 292 µM. The midpoint of cytotoxicity in the test with MT4, the CC50, lay at 292 µM.
For `Cc1c(Sc2cc(Cl)cc(Cl)c2)n(COCCO)c(=O)[nH]c1=O`, in that order: 1.3 µM and 130 µM.
For `Cc1c(Sc2ccc(C#N)cc2)n(COCCO)c(=O)[nH]c1=O`, in that order: over 250 µM and over 250 µM.
In the same order, the values of `Cc1c(Sc2ccccc2Cl)n(COCCO)c(=O)[nH]c1=O` are over 130 µM and 130 µM.
Compound `CC(=O)c1ccc(Sc2c(C)c(=O)[nH]c(=O)n2COCCO)cc1` showed an EC50 in test [1] of over 110 µM. This compound also showed a CC50 in the test with MT4 of 110 µM.
For `Cc1c(Sc2ccc([N+](=O)[O-])cc2)n(COCCO)c(=O)[nH]c1=O`, in that order: over 190 µM and 190 µM.
In the same order, the values of `COc1ccc(Sc2c(C)c(=O)[nH]c(=O)n2COCCO)cc1` are over 250 µM and over 250 µM.
In the same order, the values of `CC(=O)c1cccc(Sc2c(C)c(=O)[nH]c(=O)n2COCCO)c1` are 7.3 µM and 228 µM.
`O=C(Nc1ccccc1)c1c(Sc2ccccc2)n(COCCO)c(=O)[nH]c1=O`: the EC50 in test [1] was over 18 µM. The midpoint of cytotoxicity in the test on MT4, the CC50, lay at 18 µM.
As to `Cc1c(Sc2ccc(O)cc2)n(COCCO)c(=O)[nH]c1=O`, the EC50 in test [1] is over 277 µM. In the test on MT4, this compound registered a CC50 of 277 µM.
In the same order, the values of `Cc1cc(C)cc(Sc2c(C)c(=O)[nH]c(=S)n2COCCO)c1` are 0.22 µM and 172 µM.
`Cc1c(Sc2ccc(F)cc2)n(COCCO)c(=O)[nH]c1=O`: the EC50 in test [1] was over 250 µM. The compound further yielded a CC50 with MT4 of over 250 µM.
In the case of `Cc1c(Sc2cccc(C(=O)O)c2)n(COCCO)c(=O)[nH]c1=O`, in test [1], the EC50 was over 352 µM. The CC50 in the test with MT4 worked out at 352 µM.
For `Cc1cccc(Sc2c(C)c(=O)[nH]c(=O)n2COCCO)c1`, in that order: 2.6 µM and 420 µM.
In the same order, the values of `Cc1c(Sc2cccc(I)c2)n(COCCO)c(=O)[nH]c1=O` are 10 µM and 106 µM.
In the case of `CCc1c(Sc2cc(C)cc(C)c2)n(COCCO)c(=O)[nH]c1=O`, the midpoint of cytotoxicity in the test with MT4, the CC50, lay at 149 µM.
`Cc1ccc(Sc2c(C)c(=O)[nH]c(=O)n2COCCO)cc1` showed a 50% effective concentration (EC50) in test [1] of 220 µM. The compound further had a CC50 with MT4 of over 250 µM.
For `COC(=O)c1cccc(Sc2c(C)c(=O)[nH]c(=O)n2COCCO)c1`, in that order: 7.9 µM and 221 µM.
In the same order, the values of `Cc1c(Sc2cccc([N+](=O)[O-])c2)n(COCCO)c(=O)[nH]c1=O` are 34 µM and 170 µM.
`CCCc1c(Sc2ccccc2)n(COCCO)c(=O)[nH]c1=O` yielded an EC50 in test [1] of 3.4 µM. Moreover, the CC50 in the test with MT4 was determined as 244 µM.
In the same order, the values of `COc1cccc(Sc2c(C)c(=O)[nH]c(=O)n2COCCO)c1` are 22 µM and over 250 µM.
In the same order, the values of `Cc1c(Sc2ccccc2[N+](=O)[O-])n(COCCO)c(=O)[nH]c1=O` are 140 µM and over 250 µM.
For `C=CCc1c(Sc2ccccc2)n(COCCO)c(=O)[nH]c1=O`, in that order: 2.5 µM and 183 µM.
As to `CC(C)c1c(Sc2ccccc2)n(COCCO)c(=O)[nH]c1=O`, the EC50 in test [1] worked out at 0.063 µM. In the test on MT4, this compound registered a CC50 of 231 µM.
`Cc1cc(C)cc(Sc2c(C)c(=O)[nH]c(=O)n2COCCO)c1` yielded a CC50 in the test on MT4 of 243 µM.
`Cc1c(Sc2cccc(C(C)(C)C)c2)n(COCCO)c(=O)[nH]c1=O` returned an EC50 in test [1] of 12 µM. Also, in the test on MT4, the CC50 worked out at 75 µM.
Turning to `Cc1cc(C)cc(Sc2c(C(C)C)c(=O)[nH]c(=O)n2COCCO)c1`, the midpoint of cytotoxicity in the test on MT4, the CC50, lay at 128 µM.
Regarding `Cc1c(Sc2cccc(F)c2)n(COCCO)c(=O)[nH]c1=O`, the EC50 in test [1] was determined as 3.3 µM. Besides, the midpoint of cytotoxicity in the test with MT4, the CC50, lay at 282 µM.
In the same order, the values of `COc1ccccc1Sc1c(C)c(=O)[nH]c(=O)n1COCCO` are 19 µM and over 250 µM.
For the compound `CCc1c(Sc2ccccc2)n(COCCO)c(=O)[nH]c1=O`, the values for the EC50 in test [1], in test [4] and in test [5] were 0.12 µM, over 400 µM and 0.19 µM, respectively. Moreover, the CC50 in the test with MT4 is 400 µM; in test [2] it was 108 µM; in test [3], 400 µM.
Turning to `Cc1c(Sc2cccc(C#N)c2)n(COCCO)c(=O)[nH]c1=O`, the half-maximal effective concentration (EC50) in test [1] came to 10 µM. Besides, the CC50 in the test with MT4 stood at 234 µM.
For `Cc1c(Sc2cccc(O)c2)n(COCCO)c(=O)[nH]c1=O`, in that order: 82 µM and 446 µM.
In the same order, the values of `Cc1c(Sc2cccc(Br)c2)n(COCCO)c(=O)[nH]c1=O` are 5.7 µM and 141 µM.
For `Cc1ccccc1Sc1c(C)c(=O)[nH]c(=O)n1COCCO`, in that order: 71 µM and over 250 µM.
In the case of `Cc1c(Sc2ccccc2)n(COCCO)c(=S)[nH]c1=O`, the concentration giving a half-maximal response (EC50) in test [1] came to 0.98 µM. The same compound displayed a CC50 in the test with MT4 of 123 µM.
For `COC(=O)c1c(Sc2ccccc2)n(COCCO)c(=O)[nH]c1=O`, in that order: over 6.6 µM and 6.6 µM.
In test [1], `Cc1c(Sc2cccc(C(N)=O)c2)n(COCCO)c(=O)[nH]c1=O` had an EC50 of over 306 µM. Also, it took 306 µM to reach half-maximal cytotoxicity with MT4 (CC50).
For `CCc1cccc(Sc2c(C)c(=O)[nH]c(=O)n2COCCO)c1`, in that order: 2.7 µM and 181 µM.
For `Cc1c(Sc2cccc(Cl)c2)n(COCCO)c(=O)[nH]c1=O`, in that order: 13 µM and 210 µM.
In the same order, the values of `CCc1c(Sc2cc(Cl)cc(Cl)c2)n(COCCO)c(=O)[nH]c1=O` are 0.014 µM and 51 µM.
`Cc1c(Sc2cccc(C(F)(F)F)c2)n(COCCO)c(=O)[nH]c1=O` displayed an EC50 in test [1] of 45 µM. For the same compound, in the test on MT4, the CC50 was found to be 196 µM.
Take `Cc1c(Sc2ccccc2)n(COCCO)c(=O)[nH]c1=O` [HEPT]: the figures for the EC50 in test [1], in test [4] and in test [5] were 7 µM, over 250 µM and 7.9 µM, respectively. For the same compound, the CC50 came to 743 µM in the test with MT4, 640 µM in test [2] and 740 µM in test [3].
In the case of `Cc1cn([C@H]2C[C@H](N=[N+]=[N-])[C@@H](CO)O2)c(=O)[nH]c1=O` [ZIDOVUDINE], the EC50 in test [1] was 0.006 µM. The compound also gave a CC50 with MT4 of 7.8 µM.
